# According to ChEMBL document CHEMBL5329156, “Discovery and development of novel substituted monohydrazides as potent antifungal agents” (RSC Med Chem, 2023):
# Legend:
# Type in all cases: functional
# [1] = test system: Candida albicans; assay: Antifungal activity against Candida albicans ATCC 10231 assessed as fungal growth inhibition by double dilution method
# Outline: (§1)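 Broth microdilution after CLSI M27-A3/M38-A2 with minor changes. Single colony grown overnight in YPD at 35 °C, 200 rpm. Compound final range 0.06-31.3 µg/mL; incubated 48 h at 35 °C.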
# [2] = test system: Candida albicans; assay: Antifungal activity against Candida albicans ATCC 64124 assessed as fungal growth inhibition by double dilution method
# Outline: (§2)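 Broth microdilution after CLSI M27-A3/M38-A2 with minor modifications. A single colony was grown overnight in YPD at 35 °C with shaking at 200 rpm. Cells were mixed 1:1 with compound (final 0.06-31.3 µg/mL, from DMSO stocks) and incubated 48 h at 35 °C.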
# [3] = test system: Candida albicans; assay: Antifungal activity against itraconazole/fluconazole susceptible Candida albicans ATCC MYA-2876 assessed as fungal growth inhibition by double dilution method; outline: as §2
# [4] = test system: Candida albicans; assay: Antifungal activity against itraconazole/fluconazole resistant Candida albicans ATCC 90819 assessed as fungal growth inhibition by double dilution method; outline: as §2
# [5] = test system: Candida albicans; assay: Antifungal activity against itraconazole/fluconazole susceptible Candida albicans ATCC MYA-2310 assessed as fungal growth inhibition by double dilution method; outline: as §2
# [6] = test system: Candida albicans; assay: Antifungal activity against itraconazole/fluconazole resistant Candida albicans ATCC MYA-1237 assessed as fungal growth inhibition by double dilution method; outline: as §2
# [7] = test system: Candida albicans; assay: Antifungal activity against itraconazole/fluconazole resistant Candida albicans ATCC MYA-1003 assessed as fungal growth inhibition by double dilution method; outline: as §2
# [8] = test system: Nakaseomyces glabratus; assay: Antifungal activity against Candida glabrata ATCC 2001 assessed as fungal growth inhibition by double dilution method; outline: as §1
# [9] = test system: Pichia kudriavzevii; assay: Antifungal activity against Pichia kudriavzevii ATCC 6258 assessed as fungal growth inhibition by double dilution method; outline: as §1
# [10] = test system: Nakaseomyces glabratus; assay: Antifungal activity against Candida glabrata ATCC 22019 assessed as fungal growth inhibition by double dilution method; outline: as §1
# [11] = test system: [Candida] auris; assay: Antifungal activity against Candida auris AR Bank # 0384 assessed as fungal growth inhibition by double dilution method; conditions: Candidozyma auris; outline: as §1
# [12] = test system: [Candida] auris; assay: Antifungal activity against Candida auris AR Bank # 0390 assessed as fungal growth inhibition by double dilution method; conditions: Candidozyma auris; outline: as §1
# [13] = test system: Cryptococcus neoformans; assay: Antifungal activity against Cryptococcus neoformans ATCC MYA-895 assessed as fungal growth inhibition by double dilution method; outline: as §1
# [14] = test system: Aspergillus terreus; assay: Antifungal activity against Aspergillus terreus ATCC MYA-3633 assessed as fungal growth inhibition by double dilution method
# [15] = test system: Aspergillus fumigatus; assay: Antifungal activity against Aspergillus fumigatus NRRL 163 assessed as fungal growth inhibition by double dilution method
# [16] = test system: Aspergillus flavus; assay: Antifungal activity against Aspergillus flavus ATCC MYA-3631 assessed as fungal growth inhibition by double dilution method
# [17] = test system: Aspergillus nidulans; assay: Antifungal activity against Aspergillus nidulans ATCC 38163 assessed as fungal growth inhibition by double dilution method
# [18] = test system: Aspergillus fumigatus; assay: Antifungal activity against Aspergillus fumigatus NRRL 5109 assessed as fungal growth inhibition by double dilution method
# [19] = test system: Aspergillus fumigatus; assay: Antifungal activity against Aspergillus fumigatus NRRL 6113 assessed as fungal growth inhibition by double dilution method
Structure (SMILES),MIC [1] [µg/mL],MIC [2] [µg/mL],MIC [3] [µg/mL],MIC [4] [µg/mL],MIC [5] [µg/mL],MIC [6] [µg/mL],MIC [7] [µg/mL],MIC [8] [µg/mL],MIC [9] [µg/mL],MIC [10] [µg/mL],MIC [11] [µg/mL],MIC [12] [µg/mL],MIC [13] [µg/mL],MIC [14] [µg/mL],MIC [15] [µg/mL],MIC [16] [µg/mL],MIC [17] [µg/mL],MIC [18] [µg/mL],MIC [19] [µg/mL]
COc1cccc(NNC(=O)c2cccc(F)n2)c1,0.98,0.98,0.49,3.9,1.95,1.95,0.98,15.6,0.24,3.9,1.95,0.98,0.49,3.9,15.6,> 31.3,1.95,7.8,> 31.3
COc1cccc(NNC(=O)c2cccc(Br)n2)c1,1.95,3.9,0.49,1.95,7.8,0.98,3.9,7.8,0.24,0.98,0.98,1.95,0.98,1.95,> 31.3,> 31.3,3.9,31.3,> 31.3
O=C(NNc1cccc(F)c1)c1ccc(F)cc1F,0.24,1.95,3.9,7.8,3.9,0.98,1.95,7.8,1.95,3.9,1.95,0.24,1.95,1.95,> 31.3,> 31.3,3.9,> 31.3,> 31.3
O=C(NNc1ccc(F)cc1)c1nc(F)ccc1F,0.24,0.98,0.98,0.98,0.98,0.98,0.49,15.6,0.24,7.8,1.95,0.98,0.49,1.95,31.3,7.8,0.49,15.6,> 31.3
O=C(NNc1cccc(F)c1)c1nc(F)ccc1F,0.98,0.98,1.95,3.9,1.95,1.95,0.98,15.6,0.49,7.8,1.95,1.95,≤ 0.06,3.9,> 31.3,> 31.3,1.95,> 31.3,> 31.3
COc1ccc(NNC(=O)c2nc(F)ccc2F)cc1,1.95,1.95,1.95,1.95,1.95,0.98,0.98,7.8,0.98,7.8,3.9,0.98,0.98,31.3,31.3,> 31.3,1.95,15.6,31.3
COc1ccc(NNC(=O)c2ccc(F)cn2)cc1,0.24,0.98,0.98,0.98,0.98,0.49,0.49,1.95,0.24,3.9,3.9,0.49,≤ 0.06,31.3,> 31.3,> 31.3,1.95,> 31.3,> 31.3
